Data on 23 molecules can be found in ChEMBL document CHEMBL4431370, “Novel tricyclic poly (ADP-ribose) polymerase-1/2 inhibitors with potent anticancer chemopotentiating activity: Design, synthesis and biological evaluation” (Bioorg Med Chem, 2016).

A value given as a limit tells only on which side of the number the result lay.

Test [1] concerns the target T1, Poly [ADP-ribose] polymerase 1 (Homo sapiens, UniProt P09874). Put plainly: Inhibition of PARP-1 (unknown origin) at 100 nM after 1 hr in presence of NAD+/biotinylated NAD+/slDNA by ELISA. Put shortly: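 Histone-coated wells (20 μg/mL in PBS pH 7.4, 4 °C overnight). Reaction buffer 50 mM Tris, 2 mM MgCl2, pH 8.0, with 100 μM NAD+, 25 μM biotinylated NAD+ and 200 nM slDNA. Started with PARP-1 (50 ng/well), 1 h at 30 °C. Detection by streptavidin-HRP for 30 min at 30 °C, then H2O2/luminol in citrate buffer pH 5.4, luminescence read. Inhibition % = (control−treated)/control ×100.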
(In general: In an ELISA, binding on a coated surface is turned into a signal by an enzyme label.)

In test [2] the target is T1, Poly [ADP-ribose] polymerase 1. The experiment in a line: Inhibition of PARP-1 (unknown origin) after 1 hr in presence of NAD+/biotinylated NAD+/slDNA by ELISA.
In test [3] the target is Poly [ADP-ribose] polymerase 2 (Homo sapiens, UniProt Q9UGN5). The experiment in a line: Inhibition of PARP-2 (unknown origin) after 1 hr in presence of NAD+/biotinylated NAD+/slDNA by ELISA.
Sequence of Poly [ADP-ribose] polymerase 2 (Q9UGN5 whole entry): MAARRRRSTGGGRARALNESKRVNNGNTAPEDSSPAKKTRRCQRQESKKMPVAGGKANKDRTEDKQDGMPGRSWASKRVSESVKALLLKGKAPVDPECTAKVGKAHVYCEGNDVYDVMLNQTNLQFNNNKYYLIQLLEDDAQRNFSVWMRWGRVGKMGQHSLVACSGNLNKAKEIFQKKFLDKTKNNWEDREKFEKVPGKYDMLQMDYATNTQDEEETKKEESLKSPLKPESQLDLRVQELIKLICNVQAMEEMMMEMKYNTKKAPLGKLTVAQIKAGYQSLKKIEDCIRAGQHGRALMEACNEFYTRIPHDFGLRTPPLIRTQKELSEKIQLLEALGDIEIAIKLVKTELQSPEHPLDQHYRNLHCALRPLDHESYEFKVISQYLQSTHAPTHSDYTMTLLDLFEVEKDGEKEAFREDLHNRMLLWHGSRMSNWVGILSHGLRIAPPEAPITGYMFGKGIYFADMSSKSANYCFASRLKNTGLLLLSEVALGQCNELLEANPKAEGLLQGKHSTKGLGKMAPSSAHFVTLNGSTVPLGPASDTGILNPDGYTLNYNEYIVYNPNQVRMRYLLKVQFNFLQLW
Test [4] relates to SW-620. The experiment in a line: Growth inhibition of human SW620 cells at 100 uM after 72 hrs by SRB assay. It counts as functional. Conditions: for inhibition of growth at 100 µM: Homo sapiens, SW-620, 72 h, read-out: GI. Put shortly: (§1)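 SRB read-out on adherent cells seeded in 96-well plates. Single-agent exposure at 100 μM for 72 h. Cells fixed in trichloroacetic acid for 1 h at 4 °C, stained with 0.4% (w/v) SRB for 20 min at room temperature, washed with 1% acetic acid. Bound dye solubilized in 10 mM Tris, absorbance read at 540 nm. Percent proliferation inhibition reported; means of two independent experiments.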

In test [5] the test system is MDA-MB-468. Put plainly: Growth inhibition of human MDA-MB-468 cells at 100 uM after 72 hrs by SRB assay. In kind it is functional. Conditions: for inhibition of growth at 100 µM: Homo sapiens, MDA-MB-468, 72 h, read-out: GI. The method, boiled down: as §1
A general note: Sulforhodamine B stains cellular protein and so reports cell mass.

Test [6] has as its system MDA-MB-468. Put plainly: Growth inhibition of human MDA-MB-468 cells after 72 hrs by SRB assay. In kind it is functional, cell-based.
For test [7], the system named is SW-620. The experiment in a line: Growth inhibition of human SW620 cells after 72 hrs by SRB assay. In kind it is functional, cell-based.
Test [8] addresses T1, Poly [ADP-ribose] polymerase 1. Conditions: MDA-MB-468.
For test [9] the target is unchanged.
Test [10] has the same target. Conditions: A549.

T1 sequence (P09874 whole entry): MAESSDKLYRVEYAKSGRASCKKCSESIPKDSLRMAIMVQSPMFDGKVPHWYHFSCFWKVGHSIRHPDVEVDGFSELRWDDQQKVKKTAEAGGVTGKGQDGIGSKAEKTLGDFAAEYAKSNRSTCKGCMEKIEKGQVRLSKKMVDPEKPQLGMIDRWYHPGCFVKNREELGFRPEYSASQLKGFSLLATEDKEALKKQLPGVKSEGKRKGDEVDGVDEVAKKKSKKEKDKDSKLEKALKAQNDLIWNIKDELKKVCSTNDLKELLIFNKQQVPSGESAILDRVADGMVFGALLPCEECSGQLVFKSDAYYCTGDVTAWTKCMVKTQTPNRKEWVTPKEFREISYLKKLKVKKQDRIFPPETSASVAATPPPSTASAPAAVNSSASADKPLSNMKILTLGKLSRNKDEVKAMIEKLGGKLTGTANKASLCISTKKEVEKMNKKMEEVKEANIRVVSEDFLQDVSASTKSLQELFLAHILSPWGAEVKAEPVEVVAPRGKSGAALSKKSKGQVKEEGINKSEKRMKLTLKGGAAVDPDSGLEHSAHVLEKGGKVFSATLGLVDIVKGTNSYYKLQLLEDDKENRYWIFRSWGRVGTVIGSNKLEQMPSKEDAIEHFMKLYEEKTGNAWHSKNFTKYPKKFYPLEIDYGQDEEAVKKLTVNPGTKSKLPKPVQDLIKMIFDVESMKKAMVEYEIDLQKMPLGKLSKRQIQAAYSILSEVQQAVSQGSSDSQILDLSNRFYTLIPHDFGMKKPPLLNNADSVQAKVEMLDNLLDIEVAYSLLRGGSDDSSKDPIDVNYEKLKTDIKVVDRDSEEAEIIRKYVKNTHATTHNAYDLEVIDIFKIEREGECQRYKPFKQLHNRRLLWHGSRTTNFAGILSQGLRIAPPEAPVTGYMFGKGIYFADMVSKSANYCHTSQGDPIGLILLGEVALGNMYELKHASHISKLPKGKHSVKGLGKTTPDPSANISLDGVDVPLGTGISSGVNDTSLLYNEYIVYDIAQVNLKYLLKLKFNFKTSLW

Usually inhibition stands for the drop in the measured response relative to a control, in per cent. For the molecule `O=C1NCCn2c(C3CCN(C(=O)c4ccccc4)CC3)nc3cncc1c32`, the inhibition in test [1] was below 10%.

As a reminder, the IC50 is the concentration that inhibits the measured activity by half. For the molecule `O=C1NCCn2c(-c3ccc(CN4CCCC4)cc3)nc3cncc1c32`, the concentration for half-maximal inhibition (IC50) in [2] was 0.02 µM.

As for `O=C1NCCn2c(C3CCN(C(=O)c4ccc(Cl)cc4)CC3)nc3cncc1c32`, the inhibition in [1] is below 10%.

In the case of `O=C1NCCn2c(C3CCN(C(=O)C4CC4)CC3)nc3cncc1c32`, in [1], the inhibition was below 10%.

Regarding `CN1CCN(c2ccc(-c3nc4cncc5c4n3CCNC5=O)cc2)CC1`, in [2], the IC50 is 0.139 µM.

Regarding `O=C1NCCn2c(C3CCN(C(=O)c4ccccc4Cl)CC3)nc3cncc1c32`, the inhibition in [1] was below 10%.

As for `O=C1NCCn2c(-c3ccccc3)nc3cncc1c32`, the IC50 in [2] worked out at 0.11 µM.

`CC(C)N1CCC(c2nc3cncc4c3n2CCNC4=O)CC1`: the 50% inhibitory concentration (IC50) in [2] came to 0.092 µM.

Turning to `CC(C)(C)NCc1ccc(-c2nc3cncc4c3n2CCNC4=O)cc1`, the IC50 in test [2] amounted to 0.075 µM.

One may read the EC50 as the concentration needed to bring the measured effect to its halfway point. For the molecule `O=C1NCCn2c(-c3ccc(N4CCNCC4)cc3)nc3cncc1c32`, the IC50 stood at 0.02 µM in [2] and 0.0055 µM in test [3]. For the same molecule, the inhibition of growth at 100 µM came to 15% in the test on SW-620 [4] and 57% in the test with MDA-MB-468 [5]. The concentration for a half-maximal effect (EC50) with MDA-MB-468 [6] (Homo sapiens, MDA-MB-468, 72 h) was found to be 94 µM.

As for `O=C1NCCn2c(-c3ccc(CN4CCCCC4)cc3)nc3cncc1c32`, the IC50 in test [2] came to 0.029 µM.

Take `CN(C)Cc1ccc(-c2nc3cncc4c3n2CCNC4=O)cc1`: the IC50 in test [2] was determined as 0.028 µM.

For `O=C1NCCn2c(C3CCN(Cc4ccccc4)CC3)nc3cncc1c32`, in test [2], the IC50 came to 0.103 µM.

Turning to `CC(C)CN1CCC(c2nc3cncc4c3n2CCNC4=O)CC1`, the results for the IC50 in test [2] and in [3] were 0.028 µM and 0.0077 µM, respectively. Also, the inhibition of growth at 100 µM in the test on SW-620 [4] turned out to be 77%; in the test with MDA-MB-468 [5], 53%. Besides, the EC50 in the test on SW-620 [7] (Homo sapiens, SW-620, 72 h) came to 52.6 µM; with MDA-MB-468 [6] (Homo sapiens, MDA-MB-468, 72 h), 18.9 µM.

For `CCCCN1CCC(c2nc3cncc4c3n2CCNC4=O)CC1`, the IC50 in test [2] is 0.021 µM. Besides, the inhibition of growth at 100 µM in the test on SW-620 [4] is 67%; in the test with MDA-MB-468 [5], 47%. The molecule further gave an EC50 in the test on SW-620 [7] (Homo sapiens, SW-620, 72 h) of 95 µM.

For the molecule `CNCc1ccc(-c2nc3cncc4c3n2CCNC4=O)cc1`, the IC50 turned out to be 0.013 µM in test [2] and 0.0072 µM in test [3]. The inhibition of growth at 100 µM worked out at 80% in the test on SW-620 [4] and 71% in the test on MDA-MB-468 [5]. In addition, the concentration for a half-maximal effect (EC50) in the test on SW-620 [7] (Homo sapiens, SW-620, 72 h) was 89 µM; with MDA-MB-468 [6] (Homo sapiens, MDA-MB-468, 72 h), 81.4 µM.

Take `CCCN1CCC(c2nc3cncc4c3n2CCNC4=O)CC1`: the IC50 in [2] turned out to be 0.019 µM. Further, the inhibition of growth at 100 µM in the test on SW-620 [4] is 41%; in the test on MDA-MB-468 [5] it was 30%.

Regarding `C[C@]1(c2nc3c(C(N)=O)cccc3[nH]2)CCCN1` [VELIPARIB], the “growth inhibition (GI)” value in the test on SW-620 [4] is 95%; with MDA-MB-468 [5], 69%. Further, the EC50 with SW-620 [7] (sw-620) amounted to 27.1 µM; with MDA-MB-468 [6] (mda-mb-468), 43 µM. Moreover, the PF50 in test [8] was 1.2; in test [9], 3.1; in [10], 1.5.

For the molecule `O=C1NCCn2c(C3CCN(C(=O)c4cccc(Cl)c4)CC3)nc3cncc1c32`, the inhibition in [1] was below 10%.

Take `O=C1NCCn2c(C3CCNCC3)nc3cncc1c32`: the IC50 in [2] is 0.054 µM. Besides, the figures for the inhibition of growth at 100 µM in the test on SW-620 [4] and with MDA-MB-468 [5] were 25% and 32%, respectively.

Turning to `CC(C)NCc1ccc(-c2nc3cncc4c3n2CCNC4=O)cc1`, the half-maximal inhibitory concentration (IC50) in [2] was 0.058 µM.

With `CC(=O)N1CCC(c2nc3cncc4c3n2CCNC4=O)CC1`, the inhibition in test [1] is below 10%.

On to `CCNCc1ccc(-c2nc3cncc4c3n2CCNC4=O)cc1`, for which the IC50 was 0.011 µM in [2] and 0.0099 µM in test [3]. The inhibition of growth at 100 µM was found to be 94% with SW-620 [4] and 82% with MDA-MB-468 [5]. Also, the EC50 in the test on SW-620 [7] (Homo sapiens, SW-620, 72 h) turned out to be 23.6 µM; with MDA-MB-468 [6] (Homo sapiens, MDA-MB-468, 72 h) it was 4.6 µM.
